Test results as given in ChEMBL document CHEMBL1124029, “Novel DNA groove binding alkylators: design, synthesis, and biological evaluation” (1988).

Legend:
Coxsackievirus B4 [1] = assay: Minimum inhibitory concentration required to reduce virus induced cytopathogenicity by 50% against Coxsackie type B4 virus in HeLa cell cultures; format: functional; settings: Enterovirus B
Coxsackievirus B4 [2] = assay: Minimum inhibitory concentration required to reduce virus induced cytopathogenicity by 50% against Coxsackie type B4 virus in Vero B cell cultures; format: functional; settings: Enterovirus B
FM3A = assay: Inhibition of proliferation of Murine mammary carcinoma (FM3A) cells was measured; format: functional; settings: Mus musculus, read-out: ID50 (the source's name)
Human alphaherpesvirus 2 = assay: Minimum inhibitory concentration required to reduce virus induced cytopathogenicity by 50% against herpes simplex-2 virus in rabbit primary kidney cell cultures; format: functional
Human alphaherpesvirus 1 = assay: Minimum inhibitory concentration required to reduce virus induced cytopathogenicity by 50% against herpes simplex-1 virus in rabbit primary kidney cell cultures; format: functional
L1210 [3] = assay: Inhibition of proliferation of Murine Leukemia (L1210) cells was measured; format: functional; settings: Mus musculus, read-out: ID50 (the source's name)
MOLT-4F = assay: Inhibition of proliferation of Human T Lymphoblast (Molt/4F) cells was measured; format: functional; settings: read-out: ID50 (the source's name)
P388 = assay: Percent inhibition of proliferation of Murine Leukemia (P388) cells was measured; format: functional, Mus musculus; parameters: concentration or dose not given beside the values
Procedure, shortened: (§1)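 Mouse leukemia L1210 cells were grown in McCoy's 5A medium and P388D1 cells in Fischer's medium, each with 10% fetal calf serum. Compounds were dissolved in water, or sonicated and given as a suspension if poorly soluble. Cells were seeded at 1×10^5 per well and grown 72 h at 37 °C in 5% CO2. Viability was read by MTT formazan optical density at 570 nm (reference 630 nm).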

[4] = Minimum inhibitory concentration required to reduce virus induced cytopathogenicity by 50% against para influenza virus in WI-38 cell cultures; format: functional
Poliovirus 1 = assay: Minimum inhibitory concentration required to reduce virus induced cytopathogenicity by 50% against polio type 1 virus in HeLa cell cultures; format: functional; settings: Enterovirus C
[5] = system: Mammalian orthoreovirus 1; assay: Minimum inhibitory concentration required to reduce virus induced cytopathogenicity by 50% against Reo-1 virus in WI-38 cell cultures; format: functional
Human rhinovirus 1A = assay: Minimum inhibitory concentration required to reduce virus induced cytopathogenicity by 50% against rhino-1A virus in WI-38 cell cultures; format: functional
rhinovirus A9 = assay: Minimum inhibitory concentration required to reduce virus induced cytopathogenicity by 50% against rhino-9 virus in WI-38 cell cultures; format: functional; settings: Rhinovirus A
Semliki Forest virus = assay: Minimum inhibitory concentration required to reduce virus induced forest virus in Vero B cell cultures; format: functional
Sindbis virus = assay: Minimum inhibitory concentration required to reduce virus induced cytopathogenicity by 50% against sindbis virus in Vero B cell cultures; format: functional
[6] = system: Vesicular stomatitis virus; assay: Minimum inhibitory concentration required to reduce virus induced cytopathogenicity by 50% against Vesicular stomatitis virus in HeLa cell cultures; format: functional
[7] = (§2) Minimum cytotoxic concentration required to cause a microscopically detectable alteration of normal cell morphology; format: functional
[8] = as §2; format: functional; remark: listed apart in the source
Raji = assay: Inhibition of proliferation of Human B Lymphoblast (Raji) cells was measured; format: functional; settings: read-out: ID50 (the source's name)
L1210 [9] = assay: Percent inhibition of proliferation of Murine Leukemia (L1210) cells was measured; format: functional, Mus musculus; parameters: concentration or dose not given beside the values; procedure, shortened: as §1
NAMALVA = assay: Inhibition of proliferation of Human B Lymphoblast (Namalva) cells was measured; format: functional; settings: read-out: ID50 (the source's name)
Hepatoma cell line = assay: Inhibition of proliferation of Human hepatoma cells was measured; format: functional; settings: read-out: ID50 (the source's name)

SMILES | MIC (Coxsackievirus B4 [1]) [µg/mL] | MIC (Coxsackievirus B4 [2]) [µg/mL] | IC50 (FM3A) [µg/mL] | MIC (Human alphaherpesvirus 2) [µg/mL] | MIC (Human alphaherpesvirus 1) [µg/mL] | IC50 (L1210 [3]) [µg/mL] | IC50 (MOLT-4F) [µg/mL] | Inhibition (P388) [%] | MIC [4] [µg/mL] | MIC (Poliovirus 1) [µg/mL] | MIC [5] [µg/mL] | MIC (Human rhinovirus 1A) [µg/mL] | MIC (rhinovirus A9) [µg/mL] | MIC (Semliki Forest virus) [µg/mL] | MIC (Sindbis virus) [µg/mL] | MIC [6] [µg/mL] | MCC [7] [µg/mL] | MCC [8] [µg/mL] | IC50 (Raji) [µg/mL] | Inhibition (L1210 [9]) [%] | other results
Cl.Cn1cc(NC(=O)c2cc(NC(=O)C(Cl)(Cl)Cl)cn2C)cc1C(=O)NCCC(=N)N | > 40 | > 100 | > 100 | > 100 | > 100 | 30.5 | 84.3 | 55 | > 100 | > 40 | > 40 | > 40 | > 40 | > 100 | > 100 | > 40 | > 100 | > 200 | 68.7 | 28 | –
Cl.Cn1cc(NC(=O)c2cc(NC(=O)CCl)cn2C)cc1C(=O)NCCC(=N)N | > 100 | > 100 | 13.3 | 70 | 70 | 8.7 | 28.7 | 38 | > 100 | > 100 | > 100 | – | – | > 100 | > 100 | > 200 | ≥ 100 | – | 3.09 | 29 | IC50 (NAMALVA): 5.3 µg/mL; IC50 (Hepatoma cell line): 3.63 µg/mL
Cl.Cn1cc(NC(=O)c2cc(NC(=O)CF)cn2C)cc1C(=O)NCCC(=N)N | – | > 200 | ≥ 100 | 100 | 150 | 40.3 | 32.3 | 0 | > 40 | – | > 100 | > 200 | > 200 | > 200 | > 200 | 100 | > 200 | > 100 | 33.1 | 0 | IC50 (NAMALVA): 32.3 µg/mL
Cl.Cn1cc(NC(=O)c2cc(NC(=O)CCCCl)cn2C)cc1C(=O)NCCC(=N)N | – | – | 74.1 | 150 | 300 | > 100 | > 100 | 0 | – | – | – | – | – | – | – | > 400 | > 200 | > 200 | > 100 | 0 | –
Cl.Cl.Cn1cc(NC(=O)c2cc(NC(=O)c3cc(NC=O)cn3C)cn2C)cc1C(=O)NCCC(=N)N | – | > 200 | 30.6 | 70 | 70 | 27.1 | 28.4 | – | > 200 | – | > 200 | – | – | > 200 | > 200 | > 100 | > 200 | > 200 | 23.7 | – | IC50 (NAMALVA): 22.5 µg/mL; IC50 (Hepatoma cell line): 54.7 µg/mL
Cl.Cn1cc(NC(=O)c2cc(NC(=O)C3CC3)cn2C)cc1C(=O)NCCC(=N)N | – | > 100 | > 100 | 40 | 20 | > 100 | 7.8 | 8 | > 100 | – | > 100 | > 40 | 20 | > 100 | > 100 | > 100 | 100 | > 200 | 26.7 | 3 | –
CC[N+](CC)(CC)CC.Cn1cc(NC(=O)c2cc(NC(=O)C(Cl)Cl)cn2C)cc1C(=O)NCCC(=N)N.O=S(=O)([O-])O | > 100 | > 40 | > 100 | 70 | 70 | > 100 | 27.2 | 28 | > 100 | > 100 | > 200 | 40 | 40 | > 100 | > 100 | > 200 | 200 | > 200 | 24.1 | 13 | –
Cl.Cl.Cn1cc(NC(=O)c2cc(NC(=O)CNC(=N)N)cn2C)cc1C(=O)NCCC(=N)N [CONGOCIDINE] | – | > 200 | – | > 10 | > 10 | – | > 100 | – | > 100 | – | > 200 | – | – | > 200 | > 200 | > 10 | > 400 | – | – | – | IC50 (Hepatoma cell line): 44.7 µg/mL
